Published values collected from several papers.
Compare with care: the assays were run in different laboratories.
Target: Serine/threonine-protein kinase SBK1 (SBK1, Homo sapiens, UniProt Q52WX2)

Compound	assay	conditions	remaining binding
CN(CCCC(F)(F)F)c1nccc(-c2cnn3ncccc23)n1	binding	1 µM	85%
C[C@@H](c1ccc(-n2cnc3c(N)ncnc32)cc1)N1CCc2nn(C)c(Cc3ccccc3)c2C1=O	binding, competition with immobilised ligand	0.1 µM	69%
Cc1c[nH]c2nccc(Oc3c(F)cc(Nc4cc(Cl)nc(N)n4)cc3F)c12	cell-free assay, competition with immobilised ligand	0.1 µM	94%
CNC(=O)[C@@H]1CC[C@@H](n2c(-c3ccc4cnccc4c3)nc3ccc(C(=O)NCc4cccc(C(N)=O)c4)cc32)C1	binding, competition with immobilised ligand	1 µM	100%
CCCOc1ccc([C@H]2[C@H](C(=O)O)[C@@H](c3ccc4c(c3)OCO4)CN2CC(=O)Nc2c(CC)cccc2CC)cc1	cell-free assay, competition with immobilised ligand	1 µM	78%
O=C(Nc1c[nH]nc1C(=O)NC1CCNCC1)c1cc(F)cc(F)c1	binding, competition with immobilised ligand	1 µM	100%
Cc1cc(NC(=O)c2cccc(S(F)(F)(F)(F)F)c2)cc(-n2ccn3nc(-c4cccnc4)cc23)c1	cell-free assay, competition with immobilised ligand	1 µM	100%
N[C@H]1CCN(c2nccc(-c3cnn4ncccc34)n2)C1	binding	1 µM	83%
FC(F)(F)Oc1cccc(-c2cnc3ccc(-c4ccncc4)nn23)c1	binding, competition with immobilised ligand	5 µM	85%
c1cnn2ncc(-c3ccnc(N4CCC45COC5)n3)c2c1	binding	1 µM	65%
O=C(NCCCN1CCOCC1)c1ccc(Nc2ncc(Cl)c(-c3ccc(Cl)s3)n2)cc1	binding, competition with immobilised ligand	1 µM	52%
CC1CCCN1c1nccc(-c2cnn3ncccc23)n1 (stereo not shown)	binding	1 µM	100%
CN(C)CC#Cc1ccc(OCCCc2sc(N3CCc4cccc(C(=O)Nc5nc6ccccc6s5)c4C3)nc2C(=O)O)c(F)c1	cell-free assay, competition with immobilised ligand	1 µM	100%
C=CC(=O)N1CCC(C(=O)NCC(=O)N2CCN(c3nc(-c4cnc(N)nc4C(F)F)nc(N4CCOCC4)n3)CC2)CC1	binding, competition with immobilised ligand	1 µM	100%
Nc1ncc2c(n1)-c1c([nH]c3ccc(C#CC4CC4)cc13)CCCC2	binding, competition with immobilised ligand	1 µM	100%
Cc1cnn2ncc(-c3ccnc(N(C)C)n3)c2c1	binding	1 µM	83%
O=C(c1ccc(Nc2nccc(-c3cc4ccccc4s3)n2)cc1)N1CCC(N2CCCC2)CC1	binding, competition with immobilised ligand	1 µM	88%
O=S(=O)(NC1CCC(c2cc(F)ccc2F)(S(=O)(=O)c2ccc(Cl)cc2)CC1)C(F)(F)F (stereo not shown)	cell-free assay, competition with immobilised ligand	1 µM	75%
C[C@@H]1CCN(c2nccc(-c3cnn4ncccc34)n2)C1	binding	1 µM	85%
Cc1cc(-n2nc(Cc3cc(F)cc(C(F)(F)F)c3)nc2C)ccc1C(N)=O	cell-free assay, competition with immobilised ligand	1 µM	98%
c1cncc(-c2cccc(Nc3nccc(NC4CCCCC4)n3)c2)c1	binding, competition with immobilised ligand	10 µM	66%
O=C(NCCCN1CCOCC1)c1ccc(Nc2nccc(-c3cc4ccccc4s3)n2)cc1	binding, competition with immobilised ligand	1 µM	71%
